Measurements as given in ChEMBL document CHEMBL1287738, “Synthesis and biological evaluation of retinoid-chalcones as inhibitors of colon cancer cell growth” (Bioorg Med Chem Lett, 2010).

Tested on: HT-29
Experiment: Growth inhibition of human HT-29 cell
Type: functional, cell-based
Outline: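 Human colon carcinoma HT-29 cells (Apc-null, wild-type β-catenin) incubated with varying concentrations of each compound for 3 days at 37°C; growth inhibition measured.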

IC50: 3.7 µM
SMILES: N#Cc1ccc(/C=C/C(=O)c2ccccc2)cc1
